Experimental data published in publication PMC3394096 (Investigational New Drugs, 2011).
“Also recorded” adds a separate entry of the source. Marks after values point to notes of the source that are not given here.

Legend:
KSP = conditions: read-out: IC50 (KSP); background statement, ref not given; cited from earlier work
HCT116 (colon cancer) = conditions: cited from earlier work
KB-3-1 (cervical cancer) = conditions: cited from earlier work
A2780 (ovarian cancer) = conditions: cited from earlier work
[1] = Phase I urinary recovery of unchanged drug; type: in vivo, human; conditions: on average, at the highest dose levels
Summary of the method: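 Urine collected during the 24 h infusion at 0–4, 4–8, 8–12 and 12–24 h, then at 24–28, 28–32, 32–36 and 36–48 h from infusion start. Unchanged test compound concentration and urine volume per interval gave total urinary recovery as percentage of dose. Calculated for subjects at the highest dose levels.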

[2] = test system: human ovarian carcinoma cells; conditions: treated human ovarian carcinoma cells; cited from earlier work
solid tumors = test: Phase I tumor response; type: in vivo, human
Summary of the method: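 Patients with measurable taxane-resistant solid tumors received a 24 h continuous IV infusion every 21 days, with serial radiologic assessments. At baseline, longest diameters were summed for up to five lesions per organ and ten in total. Lesions had to measure ≥20 mm by conventional techniques or ≥10 mm by spiral CT. Response and progression were graded by RECIST v1.0.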

[3] = Phase I safety, dose-limiting toxicity and maximum tolerated dose; type: in vivo, human
Ca125 antigen = test: Phase I serum Ca125 antigen; type: in vivo, human; conditions: ovarian cancer patient with prolonged stable disease
xenograft tumors = conditions: mice, multi-dose regimen; background statement, ref not given; cited from earlier work
[4] = Phase I plasma pharmacokinetics, 24-hour continuous IV infusion; type: in vivo, human
Summary of the method: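 Test compound given to patients as a 24 h continuous IV infusion in 21-day cycles. Plasma sampled predose, at 1, 3, 6, 12, 16 and 24 h, then at 24.5–96 h from infusion start. Extraction used pH 10.7 carbonate buffer with MTBE:hexane, then HPLC-MS/MS in positive ion mode; standard curve 1–200 ng/mL. t1/2 from an unweighted single-exponential fit to the log-linear terminal phase. AUC(0-∞) by linear up/log down with extrapolation. Clearance calculated as dose/AUC.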

other kinesins = conditions: background statement, ref not given; cited from earlier work
[5] = 12 mg/m^2/24 h, treatment-related, all cycles (n=47)
[6] = 17 mg/m^2/24 h, treatment-related, all cycles (n=47)
[7] = 24 mg/m^2/24 h, treatment-related, all cycles (n=47)
[8] = 48 mg/m^2/24 h, treatment-related, all cycles (n=47)

Q: For CN1CC[C@H](N(C)C(=O)N2CC(c3cc(F)ccc3F)=C[C@@]2(CO)c2ccccc2)[C@H](F)C1 [MK-0731, (2S)-4-(2,5-difluorophenyl)-n-[(3R,4S)-3-fluoro-1-methylpiperidin-4-yl]-2-(hydroxymethyl)-N-methyl-2-phenyl-2,5-dihydro-1H-pyrrole-1-carboxamide], which IC50 (KSP) is on record?
A: 2.2 nM

Q: What about the proliferation (HCT116 (colon cancer)) of the same compound?
A: inhibits proliferation

Q: And the proliferation (KB-3-1 (cervical cancer))?
A: inhibits proliferation

Q: And the proliferation (A2780 (ovarian cancer))?
A: inhibits proliferation

Q: What about the “dose recovered in urine as unchanged drug” value [1] of the same compound?
A: less than 4%

Q: What about the spindle pole separation [2] of the same compound?
A: inhibits spindle pole separation

Q: What about the “Number of cycles, patient with stable disease” value (solid tumors; 17 mg/m^2/24 h, non-small cell lung cancer) of the same compound?
A: 12 ^a cycles

Q: What about the “Number of cycles, patient with stable disease” value (solid tumors; 17 mg/m^2/24 h, ovarian cancer) of the same compound?
A: 11 ^a cycles

Q: And the “patients with prolonged stable disease” value (solid tumors; 17 mg/m^2/24 h, part 2)?
A: four

Q: What about the “objective tumor response (RECIST)” value (solid tumors; all patients) of the same compound?
A: no objective tumor responses; also recorded: no partial or complete responses

Q: What about the “toxicities, part 1” value ([3]; 12 mg/m^2) of the same compound?
A: no further toxicities were observed

Q: And the “Leukopenia, Grade 2, %” value [3, 5]?
A: 2.1%

Q: What about the “Neutropenia, Grade 2, %” value [3, 5] of the same compound?
A: 2.1%

Q: And the “Vomiting, Grade 2, %” value [3, 5]?
A: 2.1%

Q: And the “DLT, part 1” value ([3]; 17 mg/m^2, six patients)?
A: none experienced DLT

Q: And the “DLTs, part 2” value ([3]; 17 mg/m^2/24 h, 22 patients)?
A: no DLTs

Q: And the “Hypophosphatemia, Grade 2, %” value [3, 6]?
A: 2.1%

Q: And the “Leukopenia, Grade 3, %” value [3, 6]?
A: 2.1%

Q: What about the “Thrombocytopenia, Grade 2, %” value [3, 6] of the same compound?
A: 2.1%

Q: What about the “Leukopenia, Grade 2, %” value [3, 7] of the same compound?
A: 2.1%

Q: And the “Neutropenia, Grade 2, %” value [3, 7]?
A: 2.1%

Q: And the “Neutropenia, Grade 3, %” value [3, 7]?
A: 2.1%

Q: What about the “Hyperglycemia, Grade 3, %” value [3, 8] of the same compound?
A: 2.1%

Q: And the “Hypocalcemia, Grade 2, %” value [3, 8]?
A: 2.1%

Q: What about the “Hypophosphatemia, Grade 2, %” value [3, 8] of the same compound?
A: 2.1%

Q: What about the “Leukopenia, Grade 2, %” value [3, 8] of the same compound?
A: 2.1%

Q: What about the “Leukopenia, Grade 3, %” value [3, 8] of the same compound?
A: 2.1%

Q: And the “Mucosal Inflammation, Grade 2, %” value [3, 8]?
A: 2.1%

Q: What about the “Nausea, Grade 3, %” value [3, 8] of the same compound?
A: 2.1%

Q: And the “Thrombocytopenia, Grade 2, %” value [3, 8]?
A: 2.1%

Q: And the “Vomiting, Grade 3, %” value [3, 8]?
A: 2.1%

Q: And the maximum tolerated dose ([3]; 24-hour IV infusion, 21-day cycles)?
A: 17 mg/m^2

Q: What about the neuropathy ([3]; all doses) of the same compound?
A: without the development of neuropathy

Q: What about the “levels of the Ca125 antigen” value (Ca125 antigen) of the same compound?
A: No decreases

Q: And the “growth of xenograft tumors” value (xenograft tumors)?
A: inhibited to a similar degree

Q: And the “dose dependence of end of infusion concentrations and AUC” value ([4]; 6 to 48 mg/m^2/24 h)?
A: increase approximately dose proportionally; also recorded: increased approximately proportionately to the dose administered

Q: What about the “AUC (±SD)” value ([4]; at the MTD (17 mg/m^2/24 h)) of the same compound?
A: 10.5 (±7.3) μM × hour

Q: What about the “clearance (±SD)” value ([4]; at the MTD (17 mg/m^2/24 h)) of the same compound?
A: 153 mL/min

Q: And the “selectivity for KSP compared with other kinesins” value (other kinesins)?
A: > 20,000 fold

Q: With CC(=O)O[C@H]1C(=O)[C@@]2(C)[C@H]([C@H](OC(=O)c3ccccc3)[C@]3(O)C[C@H](OC(=O)[C@H](O)[C@@H](NC(=O)c4ccccc4)c4ccccc4)C(C)=C1C3(C)C)[C@]1(OC(C)=O)CO[C@@H]1C[C@@H]2O [paclitaxel, reference compound] as the compound, how does the “growth of xenograft tumors” value (xenograft tumors) read?
A: inhibited to a similar degree
